“Also recorded” adds a separate entry of the source. Like-named read-outs stand apart in the source and are kept apart here. One block for each molecule: values may come before it.
Experiments:
[1] = Drug metabolism rate assay; format: in vitro ADME; conditions: human, MHCC97-H cells
E-Cadherin = assay: AmpliSeq expression in MHCC97-H cells: E-Cadherin; format: cell-based; conditions: Fig. 5B
Procedure, shortened: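 MHCC97-H cells in DMEM with 10% FBS were treated with pralatrexate (2, 1, 0.5), fatostatin (1, 0.1) or BAY-876 (1, 0.1 μmol/L). RNA (10 ng) was reverse transcribed and amplified with custom AmpliSeq RNA panels. Expression was normalised to β-actin. Three replicate wells per sample; three biological replicates.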

miRNA-34a/Notch pathway = assay: BSP-NGS, AmpliSeq and western blot of subcutaneous tumour tissues; format: in vivo, nude mice
Procedure, shortened: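 Female BALB/c nude mice (5-week-old, SPF) bore subcutaneous MHCC97-H tumours, one per animal, 10 per group. Pralatrexate 5 mg/kg was given by oral gavage every other day for about 15 doses. All excised tumours underwent BSP-NGS (miRNA-34a promoter methylation) and AmpliSeq (miRNA-34a expression). Tumours 2, 4 and 8 were lysed in RIPA/SDS buffer for western blot of NICD against GAPDH.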

[2] = tested on: miRNA-34a promoter region; assay: BSP-NGS methylation of miRNA-34a promoter in MHCC97-H cells; format: cell-based; conditions: MHCC97-H cells with direct expression of NICD, Fig. 7
Procedure, shortened: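 Genomic DNA from NICD-lentivirus-transduced MHCC97-H cells was isolated with a kit and used for bisulfite sequencing PCR plus next-generation sequencing. The region analysed was the miRNA-34a promoter segment chr1: 9152409–9152574, which holds seven CpG sites. Methylation rates were calculated by the Ma et al. (2020) procedure.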

NICD = assay: AmpliSeq expression in MHCC97-H cells: NICD; format: cell-based; conditions: MHCC97-H cells with direct expression of NICD, Fig. 7
MHCC97-H cells [3] = assay: In vivo tumor model, MHCC97-H subcutaneous tumours; parameters: species or system nude mice
miRNA-34a = assay: AmpliSeq miRNA-34a expression in MHCC97-H cells; format: cell-based; conditions: MHCC97-H cells with direct expression of NICD, Fig. 7
Procedure, shortened: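 MHCC97-H cells were transduced with NICD lentivirus and cultured in DMEM with 10% FBS. RNA (10 ng) was reverse transcribed and cDNA amplified with custom AmpliSeq RNA panels to quantify miRNA-34a, normalised to β-actin. Three replicate wells per sample; three biological replicates.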

HCC cells = assay: Biochemical examination of metabolic features; format: cell-based; conditions: compared to BAY-876 or fatostatin, Fig. 6
Notch 1 protein and NICD = assay: Sub-cellular fraction assay with western blot; format: cell-based; conditions: MHCC97-H, 2 μmol/L, 30 min, 1 h, 2 h
Procedure, shortened: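 After treatment, cells were sonicated. Nuclei were pelleted at 800 rpm, 4 °C, ~3 min, and the cytoplasmic fraction at 12,000 rpm, 4 °C, ~10 min. Fractions were boiled ~15 min in SDS-PAGE buffer and blotted onto PVDF. One C-terminal Notch1 antibody detected full-length Notch1 (>220 kDa) and NICD (~110 kDa). β-actin and Lamin A served as cytoplasmic and nuclear markers; detection was by chemiluminescence.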

HepG2 cells = assay: MTT assay, HepG2 cells; format: cell-based; conditions: Homo sapiens
Procedure, shortened: (§1)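 HCC cells were transfected with control siRNA or siRNA against DHFR. Test compound was dissolved in DMSO, diluted in DMEM and applied at a concentration series. Viability was read by MTT and OD 490 nm. Inhibition = (OD control − OD treated)/OD control × 100%. IC50 was taken from dose–effect curves.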

HepG2 2.2.15 cells = assay: MTT assay, HepG2 2.2.15 cells; format: cell-based; conditions: Homo sapiens
Procedure, shortened: as §1

MHCC97-H cells [4] = assay: MTT assay, MHCC97-H cells; format: cell-based; conditions: Homo sapiens, MHCC97H
Procedure, shortened: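 MHCC97-H cells in DMEM with 10% FBS were pretreated 6–8 h with solvent control or pralatrexate (0.5, 1, 2 μmol/L). Molecular targeted drugs were then added as a seven-point series from 10 to 0.01 for about 48 h, with drugs dissolved in DMSO and diluted in DMEM. Viability was read by MTT at OD 490 nm. Inhibition % was computed against control and IC50 fitted in GraphPad Prism.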

LMC-3 cells = assay: MTT assay, LMC-3 cells; format: cell-based
Procedure, shortened: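 LMC-3 cells in DMEM with 10% FBS were transfected with control siRNA or siDHFR. They were then exposed to graded sorafenib concentrations and assayed by MTT. Inhibition = (OD490 control − OD490 treated)/OD490 control × 100%. IC50 was fitted from dose–effect curves in GraphPad Prism.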

- half-life at 0.3 μmol/L [1]: 13.2 h
Compound: COc1cccc2c1C(=O)c1c(O)c3c(c(O)c1C2=O)C[C@@](O)(C(=O)CO)C[C@@H]3O[C@H]1C[C@H](N)[C@H](O)[C@H](C)O1 [Adriamycin, adriamycin]

Compound: Cc1c(NC(=O)c2cc(C(N)=O)nc3cc(F)ccc23)c(C(F)(F)F)nn1Cc1ccc(C#N)cc1 [BAY-876]
- E-Cadherin expression (E-Cadherin): enhanced the expression of E-Cadherin

Compound: CCCc1cc(-c2nc(-c3ccc(C)cc3)cs2)ccn1 [Fatostatin, fatostatin]
- E-Cadherin expression (E-Cadherin): enhanced the expression of E-Cadherin

Compound: C#CCC(Cc1cnc2nc(N)nc(N)c2n1)c1ccc(C(=O)N[C@@H](CCC(=O)O)C(=O)O)cc1 (stereo partly drawn) [Pralatrexate, pralatrexate]
- expression of NICD and Survivin in tumour tissue (miRNA-34a/Notch pathway; NICD expression restored in MHCC97-H cells, Pralatrexate 5 mg/kg): no longer able to inhibit the expression of NICD and Survivin
- expression of factors related to the Notch pathway in tumour tissue (miRNA-34a/Notch pathway; Pralatrexate 5 mg/kg oral): down-regulate the expression of factors related to the Notch pathway
- expression of miRNA-34a in tumour tissue (miRNA-34a/Notch pathway; Pralatrexate 5 mg/kg oral): up-regulate the expression of miRNA-34a
- methylation of the promoter region of miRNA-34a in tumour tissue (miRNA-34a/Notch pathway; Pralatrexate 5 mg/kg oral): inhibit the methylation of the promoter region of miRNA-34a
- methylation rates of miRNA-34a promoter region [2]: decrease the methylation rates
- E-Cadherin expression (E-Cadherin): upregulated the expression of E-cadherin; also recorded: enhanced the expression of E-Cadherin
- expression levels of NICD and Notch downstream factors (NICD): no longer able to affect the expression levels of NICD and Notch downstream factors
- effect of combination on antitumour activity of sorafenib (MHCC97-H cells [3]; 5 mg/kg Pralatrexate + 0.2 mg/kg sorafenib, oral): significantly increase the antitumour activity of sorafenib
- antitumour activity / cytotoxicity, subcutaneous tumours (MHCC97-H cells [3]; Pralatrexate 5 mg/kg oral gavage, alone): did not have significant cytotoxicity and weak
- anti-tumour activity, subcutaneous tumours (MHCC97-H cells [3]; Pralatrexate higher doses (e.g. 20 mg/kg) oral gavage): significant anti-tumour activity
- miRNA-34a expression (miRNA-34a): upregulate miRNA-34a expression
- Warburg effect of HCC cells (HCC cells): did not inhibit the Warburg effect
- Notch 1 protein expression (cytoplasm) (Notch 1 protein and NICD): did not affect the protein expression of Notch 1
- distribution of NICD in the nucleus (Notch 1 protein and NICD): did not affect the distribution of NICD in the nucleus

- IC50 (HepG2 cells; HepG2, read-out: IC50 values of sorafenib on HCC cells, HepG2 cells, control): 1.16 µM
- IC50 (HepG2 cells; HepG2, read-out: IC50 values of sorafenib on HCC cells, HepG2 cells, siDHFR): 0.037 µM
- IC50 (HepG2 2.2.15 cells; HepG2 2.2.15, read-out: IC50 values of sorafenib on HCC cells, HepG2 2.2.15 cells, control): 1.25 µM
- IC50 (HepG2 2.2.15 cells; HepG2 2.2.15, read-out: IC50 values of sorafenib on HCC cells, HepG2 2.2.15 cells, siDHFR): 0.013 µM
- half-life at 1 μmol/L [1]: 18.8 h
Compound: CNC(=O)c1cc(Oc2ccc(NC(=O)Nc3ccc(Cl)c(C(F)(F)F)c3)cc2)ccn1 [Sorafenib, sorafenib]
- IC50 (MHCC97-H cells [4]; read-out: IC50 value of sorafenib in MHCC97-H cells, Control siRNA): 1.11 µM
- IC50 (MHCC97-H cells [4]; read-out: IC50 values of Sorafenib on MHCC97-H cells, Control group): 1.02 µM
- IC50 (MHCC97-H cells [4]; read-out: IC50 values of Sorafenib on MHCC97-H cells, DHFR + miRNA-34a): 0.25 µM
- IC50 (MHCC97-H cells [4]; read-out: IC50 values of Sorafenib on MHCC97-H cells, DHFR overexpression): 5.38 µM
- IC50 (MHCC97-H cells [4]; read-out: IC50 values of Sorafenib on MHCC97-H cells, siDHFR + NICD): 5.67 µM
- IC50 (LMC-3 cells; read-out: IC50 values of sorafenib on HCC cells, LMC-3 cells, control): 0.91 µM
- IC50 (LMC-3 cells; read-out: IC50 values of sorafenib on HCC cells, LMC-3 cells, siDHFR): 0.025 µM
- antitumour activity, subcutaneous tumours (MHCC97-H cells [3]; sorafenib 0.2 mg/kg (low dose) oral gavage, alone): weak subcutaneous tumourigenic inhibitory activity and weak

Source: publication PMC11589030 (Discover Oncology, 2024)
